System: IGROV-1
Test: Antitumor activity against human IGROV1 cells assessed as reduction of cell growth at 10 uM after 48 hrs by SRB assay
Type: functional
Set-up: scale not given: the % may be the effect or the level left
How it was run: (§1)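 NCI 60-cell-line primary screen, single dose 10^-5 M (final). Cells grown in RPMI 1640 with 5% FBS and 2 mM L-glutamine, seeded at 5000–40,000 cells/well and preincubated 24 h at 37 °C, 5% CO2. Compound is dissolved in DMSO, diluted in medium with gentamicin, and exposed 48 h. Cells are fixed with 10% TCA (final) and stained with 0.4% SRB; absorbance is read at 515 nm. Readout is growth percentage.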

For C[C@]12CCC(=O)C(N)=C1C=C[C@@H]1[C@@H]2CC[C@]2(C)C(=O)CC[C@@H]12.Cl, which Activity is on record?
The Activity was 49.46%.

System: T47D
Test: Antitumor activity against human T47D cells assessed as reduction of cell growth at 10 uM after 48 hrs by SRB assay
Type: functional
Set-up: scale not given: the % may be the effect or the level left
How it was run: (§2)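 NCI-60 one-dose primary screen at 10^-5 M final. Cells grown in RPMI 1640 with 5% FBS and 2 mM L-glutamine, plated at 5000–40,000 cells/well and preincubated 24 h at 37 °C, 5% CO2. Drug stocks in DMSO, diluted in medium with gentamicin. Exposure 48 h, then fixed in situ with TCA (10% final) for 60 min at 4 °C. Stained with 0.4% SRB in 1% acetic acid, bound dye solubilized in 10 mM trizma base, absorbance read at 515 nm. Reported as mean growth percent; negative values indicate cell kill.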

For C[C@]12CCC(=O)C(N)=C1C=C[C@@H]1[C@@H]2CC[C@]2(C)C(=O)CC[C@@H]12.Cl, which Activity is on record?
The Activity was 73.66%.

System: MCF7
Test: Antitumor activity against human MCF7 cells assessed as reduction of cell growth at 10 uM after 48 hrs by SRB assay
Type: functional
Set-up: scale not given: the % may be the effect or the level left
How it was run: as §1

Which Activity does the source give for C[C@]12CCC(=O)C(N)=C1C=C[C@@H]1[C@@H]2CC[C@]2(C)C(=O)CC[C@@H]12.Cl here?
The Activity was -15.97%.

System: not listed separately
Test: Antitumor activity against human Hs 578T cells assessed as reduction of cell growth at 10 uM after 48 hrs by SRB assay
Type: functional
Set-up: scale not given: the % may be the effect or the level left
How it was run: as §1

For C[C@]12CCC(=O)C(N)=C1C=C[C@@H]1[C@@H]2CC[C@]2(C)C(=O)CC[C@@H]12.Cl, which Activity is on record?
The Activity was 112.26%.

System: BT-549
Test: Antitumor activity against human BT-549 cells assessed as reduction of cell growth at 10 uM after 48 hrs by SRB assay
Type: functional
Set-up: scale not given: the % may be the effect or the level left
How it was run: as §1

With C[C@]12CCC(=O)C(N)=C1C=C[C@@H]1[C@@H]2CC[C@]2(C)C(=O)CC[C@@H]12.Cl as the compound, how does the Activity read?
Its Activity is 82.63%.

System: SW-620
Test: Antitumor activity against human SW620 cells assessed as reduction of cell growth at 10 uM after 48 hrs by SRB assay
Type: functional
Set-up: scale not given: the % may be the effect or the level left
How it was run: as §2

Which Activity does the source give for C[C@]12CCC(=O)C(N)=C1C=C[C@@H]1[C@@H]2CC[C@]2(C)C(=O)CC[C@@H]12.Cl here?
The Activity was 15.36%.

System: KM12
Test: Antitumor activity against human KM12 cells assessed as reduction of cell growth at 10 uM after 48 hrs by SRB assay
Type: functional
Set-up: scale not given: the % may be the effect or the level left
How it was run: as §1

For C[C@]12CCC(=O)C(N)=C1C=C[C@@H]1[C@@H]2CC[C@]2(C)C(=O)CC[C@@H]12.Cl, which Activity is on record?
The Activity was 39.52%.

System: HCT-15
Test: Antitumor activity against human HCT-15 cells assessed as reduction of cell growth at 10 uM after 48 hrs by SRB assay
Type: functional
Set-up: scale not given: the % may be the effect or the level left
How it was run: as §1

For C[C@]12CCC(=O)C(N)=C1C=C[C@@H]1[C@@H]2CC[C@]2(C)C(=O)CC[C@@H]12.Cl, which Activity is on record?
Its Activity is 72.99%.

System: COLO 205
Test: Antitumor activity against human COLO205 cells assessed as reduction of cell growth at 10 uM after 48 hrs by SRB assay
Type: functional
Set-up: scale not given: the % may be the effect or the level left
How it was run: as §1

With C[C@]12CCC(=O)C(N)=C1C=C[C@@H]1[C@@H]2CC[C@]2(C)C(=O)CC[C@@H]12.Cl as the compound, how does the Activity read?
The Activity was 121.26%.

System: NCI-H522
Test: Antitumor activity against human NCI-H522 cells assessed as reduction of cell growth at 10 uM after 48 hrs by SRB assay
Type: functional
Set-up: scale not given: the % may be the effect or the level left
How it was run: as §1

Which Activity does the source give for C[C@]12CCC(=O)C(N)=C1C=C[C@@H]1[C@@H]2CC[C@]2(C)C(=O)CC[C@@H]12.Cl here?
Its Activity is 76.59%.

System: NCI-H460
Test: Antitumor activity against human NCI-H460 cells assessed as reduction of cell growth at 10 uM after 48 hrs by SRB assay
Type: functional
Set-up: scale not given: the % may be the effect or the level left
How it was run: as §1

Which Activity does the source give for C[C@]12CCC(=O)C(N)=C1C=C[C@@H]1[C@@H]2CC[C@]2(C)C(=O)CC[C@@H]12.Cl here?
Its Activity is 83.77%.

System: NCI-H322M
Test: Antitumor activity against human NCI-H322M cells assessed as reduction of cell growth at 10 uM after 48 hrs by SRB assay
Type: functional
Set-up: scale not given: the % may be the effect or the level left
How it was run: as §1

With C[C@]12CCC(=O)C(N)=C1C=C[C@@H]1[C@@H]2CC[C@]2(C)C(=O)CC[C@@H]12.Cl as the compound, how does the Activity read?
The Activity was 88.38%.

System: NCI-H226
Test: Antitumor activity against human NCI-H226 cells assessed as reduction of cell growth at 10 uM after 48 hrs by SRB assay
Type: functional
Set-up: scale not given: the % may be the effect or the level left
How it was run: as §1

For C[C@]12CCC(=O)C(N)=C1C=C[C@@H]1[C@@H]2CC[C@]2(C)C(=O)CC[C@@H]12.Cl, which Activity is on record?
The Activity was 96.3%.

System: HOP-92
Test: Antitumor activity against human HOP-92 cells assessed as reduction of cell growth at 10 uM after 48 hrs by SRB assay
Type: functional
Set-up: scale not given: the % may be the effect or the level left
How it was run: as §1

With C[C@]12CCC(=O)C(N)=C1C=C[C@@H]1[C@@H]2CC[C@]2(C)C(=O)CC[C@@H]12.Cl as the compound, how does the Activity read?
The Activity was 61.94%.

System: EKVX
Test: Antitumor activity against human EKVX cells assessed as reduction of cell growth at 10 uM after 48 hrs by SRB assay
Type: functional
Set-up: scale not given: the % may be the effect or the level left
How it was run: as §1

Which Activity does the source give for C[C@]12CCC(=O)C(N)=C1C=C[C@@H]1[C@@H]2CC[C@]2(C)C(=O)CC[C@@H]12.Cl here?
Its Activity is 97.99%.

System: A549
Test: Antitumor activity against human A549/ATCC cells assessed as reduction of cell growth at 10 uM after 48 hrs by SRB assay
Type: functional
Set-up: scale not given: the % may be the effect or the level left
How it was run: as §1

For C[C@]12CCC(=O)C(N)=C1C=C[C@@H]1[C@@H]2CC[C@]2(C)C(=O)CC[C@@H]12.Cl, which Activity is on record?
The Activity was 103.34%.

System: SF-539
Test: Antitumor activity against human SF-539 cells assessed as reduction of cell growth at 10 uM after 48 hrs by SRB assay
Type: functional
Set-up: scale not given: the % may be the effect or the level left
How it was run: as §1

With C[C@]12CCC(=O)C(N)=C1C=C[C@@H]1[C@@H]2CC[C@]2(C)C(=O)CC[C@@H]12.Cl as the compound, how does the Activity read?
The Activity was 82.75%.

System: SNB-75
Test: Antitumor activity against human SNB75 cells assessed as reduction of cell growth at 10 uM after 48 hrs by SRB assay
Type: functional
Set-up: scale not given: the % may be the effect or the level left
How it was run: as §1

Which Activity does the source give for C[C@]12CCC(=O)C(N)=C1C=C[C@@H]1[C@@H]2CC[C@]2(C)C(=O)CC[C@@H]12.Cl here?
Its Activity is 94.19%.

System: U-251
Test: Antitumor activity against human U251 cells assessed as reduction of cell growth at 10 uM after 48 hrs by SRB assay
Type: functional
Set-up: scale not given: the % may be the effect or the level left
How it was run: as §2

With C[C@]12CCC(=O)C(N)=C1C=C[C@@H]1[C@@H]2CC[C@]2(C)C(=O)CC[C@@H]12.Cl as the compound, how does the Activity read?
Its Activity is 54.19%.

Source: ChEMBL document CHEMBL1142454, “Synthesis and evaluation of novel 4-amino-4,6-androstadiene-3,17-dione: an analog of formestane” (2008)
